Data reported in ChEMBL document CHEMBL1138008, “2-(2-[3-(pyridin-3-yloxy)phenyl]-2H-tetrazol-5-yl) pyridine: a highly potent, orally active, metabotropic glutamate subtype 5 (mGlu5) receptor antagonist” (Bioorg Med Chem Lett, 2004).

Legend:
[1] = target: T1, Metabotropic glutamate receptor 5 (Homo sapiens, UniProt P41594); assay: Antagonistic activity against Metabotropic glutamate receptor 5 in [Ca2+] flux assay using glutamate (10 uM) as agonist; assay type: functional
Outline: (§1)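 Functional mGlu5 antagonism was read as Ca²⁺ flux, with glutamate at 10 μM as agonist. Values come from n = 2–4 determinations, with SD < ±25%.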

[2] = target: T2, Metabotropic glutamate receptor 5 (Rattus norvegicus, UniProt P31424); assay: Binding affinity towards Metabotropic glutamate receptor was determined by displacing [3H]3-methoxy-5-(pyridin-2-ylethynyl)pyridine from rat cortical membranes
T2 sequence (P31424 whole entry): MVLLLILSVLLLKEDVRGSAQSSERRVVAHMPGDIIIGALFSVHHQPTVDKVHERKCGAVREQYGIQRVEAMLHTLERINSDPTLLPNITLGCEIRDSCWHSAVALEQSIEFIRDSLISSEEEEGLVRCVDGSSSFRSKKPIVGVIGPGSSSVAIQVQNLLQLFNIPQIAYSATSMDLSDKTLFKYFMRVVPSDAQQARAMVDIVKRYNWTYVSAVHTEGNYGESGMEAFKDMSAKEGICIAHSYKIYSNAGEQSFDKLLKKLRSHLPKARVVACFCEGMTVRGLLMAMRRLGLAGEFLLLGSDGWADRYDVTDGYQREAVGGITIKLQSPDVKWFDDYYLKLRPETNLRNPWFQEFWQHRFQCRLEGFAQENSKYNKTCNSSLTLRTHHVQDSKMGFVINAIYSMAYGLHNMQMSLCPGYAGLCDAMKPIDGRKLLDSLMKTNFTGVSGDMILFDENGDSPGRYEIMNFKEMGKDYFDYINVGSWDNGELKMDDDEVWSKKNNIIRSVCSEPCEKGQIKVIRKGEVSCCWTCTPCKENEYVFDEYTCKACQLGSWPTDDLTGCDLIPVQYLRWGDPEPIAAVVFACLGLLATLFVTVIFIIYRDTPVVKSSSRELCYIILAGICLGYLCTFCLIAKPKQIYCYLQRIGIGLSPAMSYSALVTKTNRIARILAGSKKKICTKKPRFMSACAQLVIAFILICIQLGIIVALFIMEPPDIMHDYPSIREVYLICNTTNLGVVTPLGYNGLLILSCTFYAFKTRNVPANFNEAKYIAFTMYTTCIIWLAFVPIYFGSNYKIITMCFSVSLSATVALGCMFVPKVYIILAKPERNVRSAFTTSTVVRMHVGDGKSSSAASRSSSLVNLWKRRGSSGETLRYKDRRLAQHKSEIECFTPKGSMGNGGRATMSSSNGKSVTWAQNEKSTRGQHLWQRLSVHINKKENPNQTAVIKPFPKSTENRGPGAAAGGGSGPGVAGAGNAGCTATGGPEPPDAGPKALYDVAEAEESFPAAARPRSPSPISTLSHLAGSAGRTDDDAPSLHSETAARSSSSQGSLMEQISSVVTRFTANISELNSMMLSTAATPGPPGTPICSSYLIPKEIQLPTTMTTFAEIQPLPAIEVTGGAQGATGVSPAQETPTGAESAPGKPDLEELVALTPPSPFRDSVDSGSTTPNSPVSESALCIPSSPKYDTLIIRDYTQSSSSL
Outline: (§2)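 Radioligand displacement of [³H]-3-methoxy-5-(pyridin-2-ylethynyl)pyridine used rat cortical membranes. Values come from n = 2–4 determinations, with SD < ±25%.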

[3] = target: Metabotropic glutamate receptor 5 (Rattus norvegicus) (UniProt P31424); assay: Percent occupancy of the Metabotropic glutamate receptor 5 by the [3H]3-methoxy-5-(pyridin-2-ylethynyl)pyridine ligand 1 hr post-administration of 10 mg/kg compound ip; assay type: organism-based; parameters: dose 10 mg/kg
Metabotropic glutamate receptor 5 (Rattus norvegicus), sequence (P31424 21-1203 limits assumed): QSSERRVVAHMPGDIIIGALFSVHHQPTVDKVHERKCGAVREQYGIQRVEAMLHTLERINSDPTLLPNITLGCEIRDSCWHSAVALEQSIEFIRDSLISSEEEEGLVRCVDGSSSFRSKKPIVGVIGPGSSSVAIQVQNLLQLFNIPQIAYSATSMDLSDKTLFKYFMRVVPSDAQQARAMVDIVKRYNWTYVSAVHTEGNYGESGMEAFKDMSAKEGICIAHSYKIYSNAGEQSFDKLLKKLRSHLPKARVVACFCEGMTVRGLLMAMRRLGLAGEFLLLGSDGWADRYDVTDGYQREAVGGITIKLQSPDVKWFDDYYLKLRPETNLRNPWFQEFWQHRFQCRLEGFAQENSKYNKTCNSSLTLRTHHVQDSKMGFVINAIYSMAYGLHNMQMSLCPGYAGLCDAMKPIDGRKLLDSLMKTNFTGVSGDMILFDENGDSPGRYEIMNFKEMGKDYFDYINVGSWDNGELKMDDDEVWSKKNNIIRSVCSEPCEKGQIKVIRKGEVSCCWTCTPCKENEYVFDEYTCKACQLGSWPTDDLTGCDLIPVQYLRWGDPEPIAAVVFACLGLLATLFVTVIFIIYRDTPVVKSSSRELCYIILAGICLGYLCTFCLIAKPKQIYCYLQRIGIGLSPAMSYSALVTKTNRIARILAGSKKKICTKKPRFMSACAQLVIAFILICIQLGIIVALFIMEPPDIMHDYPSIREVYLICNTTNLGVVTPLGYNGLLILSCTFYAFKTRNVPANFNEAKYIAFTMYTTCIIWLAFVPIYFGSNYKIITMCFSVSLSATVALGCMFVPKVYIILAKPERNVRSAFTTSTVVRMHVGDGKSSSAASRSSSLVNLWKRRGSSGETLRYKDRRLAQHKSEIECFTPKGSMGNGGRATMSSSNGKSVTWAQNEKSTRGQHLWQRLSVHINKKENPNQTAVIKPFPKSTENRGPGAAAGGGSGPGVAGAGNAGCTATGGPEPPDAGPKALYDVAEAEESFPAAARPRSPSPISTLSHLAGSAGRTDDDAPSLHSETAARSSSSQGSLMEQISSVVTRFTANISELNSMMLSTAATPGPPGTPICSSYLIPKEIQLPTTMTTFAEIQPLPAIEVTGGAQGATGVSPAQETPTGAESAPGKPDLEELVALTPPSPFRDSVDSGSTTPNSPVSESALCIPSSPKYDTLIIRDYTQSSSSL
Outline: (§3)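 Rats were dosed ip at 10 mg/kg in PEG 400/water (1:1 v/v), given as a solution or a suspension. Receptor occupancy, hippocampus drug level and plasma drug level were measured 1 h after dosing.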

[4] = Level in rat brain after 1 hr following 10 mg/kg dose ip; assay type: ADME, organism-based; parameters: dose 10 mg/kg, route intraperitoneal; details: read-out: Level; outline: as §3
[5] = Plasma level after 1 hr following 10 mg/kg dose ip; assay type: ADME, organism-based; parameters: dose 10 mg/kg, route intraperitoneal; details: rat, read-out: Level; outline: as §3
[6] = target: T2, Metabotropic glutamate receptor 5; assay: Binding affinity towards Metabotropic glutamate receptor was determined by displacing [3H]3-methoxy-5-(pyridin-2-ylethynyl)pyridine from rat cortical membranes; NA=Not active; outline: as §2
[7] = target: T1, Metabotropic glutamate receptor 5; assay: Antagonistic activity against Metabotropic glutamate receptor 5 in [Ca2+] flux assay using glutamate (10 uM) as agonist; NA=Not active; assay type: functional; outline: as §1
[8] = Plasma clearance after i.v. dosing at 1 mg/kg, p.o. dosing at 1 mg/kg. In solution of PEG 400/water in dog; assay type: ADME, organism-based, Canis lupus familiaris; details: iv, read-out: Clp
[9] = Maximum concentration after i.v. dosing at 1 mg/kg, p.o. dosing at 1 mg/kg. In solution of PEG 400/water in dog; assay type: ADME, organism-based, Canis lupus familiaris; details: in vivo, po
[10] = Maximum concentration after i.v. dosing at 2 mg/kg, p.o. dosing at 10 mg/kg. In solution of PEG 400/water in rat; assay type: ADME, organism-based; details: in vivo, po
Outline: (§4)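 Rats were dosed iv at 2 mg/kg and orally at 10 mg/kg, in solution in PEG 400/water (1:1 v/v).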

[11] = Maximum concentration after i.v. dosing at 1 mg/kg, p.o. dosing at 1 mg/kg. In solution of PEG 400/water in monkey; assay type: ADME, organism-based; details: cercopithecidae, in vivo, po
[12] = Plasma clearance after i.v. dosing at 2 mg/kg, p.o. dosing at 10 mg/kg. In solution of PEG 400/water in rat; assay type: ADME, organism-based; details: iv, read-out: Clp; outline: as §4
[13] = Plasma clearance after i.v. dosing at 1 mg/kg, p.o. dosing at 1 mg/kg. In solution of PEG 400/water in monkey; assay type: ADME, organism-based; details: cercopithecidae, iv, read-out: Clp
[14] = Volume of distribution after i.v. dosing at 1 mg/kg, p.o. dosing at 1 mg/kg. In solution of PEG 400/water in dog; assay type: ADME, organism-based, Canis lupus familiaris; details: in vivo, iv
[15] = Volume of distribution after i.v. dosing at 2 mg/kg, p.o. dosing at 10 mg/kg. In solution of PEG 400/water in rat; assay type: ADME, organism-based; details: in vivo, iv; outline: as §4
[16] = Volume of distribution after i.v. dosing at 1 mg/kg, p.o. dosing at 1 mg/kg. In solution of PEG 400/water in monkey; assay type: ADME, organism-based; details: cercopithecidae, in vivo, iv
[17] = Oral bioavailability after i.v. dosing at 1 mg/kg, p.o. dosing at 1 mg/kg. In solution of PEG 400/water in dog; assay type: ADME, organism-based, Canis lupus familiaris; details: in vivo
[18] = Oral bioavailability after i.v. dosing at 2 mg/kg, p.o. dosing at 10 mg/kg. In solution of PEG 400/water in rat; assay type: ADME, organism-based; details: in vivo; outline: as §4
[19] = Oral bioavailability after i.v. dosing at 1 mg/kg, p.o. dosing at 1 mg/kg. In solution of PEG 400/water in monkey; assay type: ADME, organism-based; details: cercopithecidae, in vivo
[20] = Half life after i.v. dosing at 1 mg/kg, p.o. dosing at 1 mg/kg. In solution of PEG 400/water in dog; assay type: ADME, organism-based, Canis lupus familiaris; details: in vivo
[21] = Half life after i.v. dosing at 2 mg/kg, p.o. dosing at 10 mg/kg. In solution of PEG 400/water in rat; assay type: ADME, organism-based; details: in vivo; outline: as §4
[22] = Half life after i.v. dosing at 1 mg/kg, p.o. dosing at 1 mg/kg. In solution of PEG 400/water in monkey; assay type: ADME, organism-based; details: cercopithecidae, in vivo

T1 sequence (P41594 whole entry): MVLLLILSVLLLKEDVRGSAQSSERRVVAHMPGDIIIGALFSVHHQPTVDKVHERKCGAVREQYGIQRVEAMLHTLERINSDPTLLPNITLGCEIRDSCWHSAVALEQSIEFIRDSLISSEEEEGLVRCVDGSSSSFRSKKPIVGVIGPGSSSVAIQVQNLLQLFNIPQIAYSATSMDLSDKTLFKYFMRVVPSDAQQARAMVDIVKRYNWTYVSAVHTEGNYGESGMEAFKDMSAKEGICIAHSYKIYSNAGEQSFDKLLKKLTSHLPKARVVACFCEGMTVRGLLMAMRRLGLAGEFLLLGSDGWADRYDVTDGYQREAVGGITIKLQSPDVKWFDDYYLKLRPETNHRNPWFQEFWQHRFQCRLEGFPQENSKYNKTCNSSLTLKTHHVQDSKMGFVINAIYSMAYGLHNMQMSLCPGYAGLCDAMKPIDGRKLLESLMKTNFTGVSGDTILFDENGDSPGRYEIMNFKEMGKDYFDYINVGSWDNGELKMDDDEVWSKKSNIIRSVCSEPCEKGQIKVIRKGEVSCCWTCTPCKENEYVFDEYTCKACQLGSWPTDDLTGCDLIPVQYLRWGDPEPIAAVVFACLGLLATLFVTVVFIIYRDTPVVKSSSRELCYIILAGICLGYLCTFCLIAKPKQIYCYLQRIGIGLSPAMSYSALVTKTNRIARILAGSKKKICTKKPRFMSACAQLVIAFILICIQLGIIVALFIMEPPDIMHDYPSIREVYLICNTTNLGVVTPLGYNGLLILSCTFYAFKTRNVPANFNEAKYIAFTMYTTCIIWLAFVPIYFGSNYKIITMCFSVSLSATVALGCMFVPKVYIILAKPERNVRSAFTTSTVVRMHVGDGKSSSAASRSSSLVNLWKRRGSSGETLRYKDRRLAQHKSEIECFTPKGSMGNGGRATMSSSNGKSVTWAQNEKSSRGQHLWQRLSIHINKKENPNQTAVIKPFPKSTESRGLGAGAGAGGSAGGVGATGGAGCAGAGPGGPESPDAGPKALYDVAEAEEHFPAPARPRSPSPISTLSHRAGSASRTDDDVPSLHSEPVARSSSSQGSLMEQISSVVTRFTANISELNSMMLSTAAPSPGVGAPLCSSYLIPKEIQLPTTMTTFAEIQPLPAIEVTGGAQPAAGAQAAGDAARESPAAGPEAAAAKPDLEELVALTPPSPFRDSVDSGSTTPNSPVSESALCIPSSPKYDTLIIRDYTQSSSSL

CN(c1cccnc1)c1cc(F)cc(-n2nnc(-c3ccccn3)n2)c1
IC50 [1]: 0.022 µM
Ki [2]: 0.03 µM
Occupancy [3]: 58%
concentration at 1 h [4]: 4.9 µM
concentration at 1 h [5]: 3.5 µM

c1ccc(-c2nnn(-c3cccc(Oc4ccncc4)c3)n2)nc1
Ki [6]: Not Active
IC50 [7]: Not Active

N#Cc1cccc(-n2nnc(-c3ccccn3)n2)c1
IC50 [1]: 0.073 µM
Ki [2]: 0.186 µM
Occupancy [3]: 96%
concentration at 1 h [4]: 12 µM
concentration at 1 h [5]: 13 µM

c1ccc(-c2nnn(-c3ccc(Oc4cccnc4)cc3)n2)nc1
IC50 [1]: 0.737 µM
Ki [2]: 0.633 µM

N#Cc1cc(F)cc(-n2nnc(-c3ccccn3)n2)c1
IC50 [1]: 0.0039 µM
Occupancy [3]: 97%
concentration at 1 h [4]: 9.7 µM
concentration at 1 h [5]: 8.7 µM

Fc1cc(Cc2cccnc2)cc(-n2nnc(-c3ccccn3)n2)c1
IC50 [1]: 0.017 µM
Ki [2]: 0.038 µM
Occupancy [3]: 43%
concentration at 1 h [4]: 2.7 µM
concentration at 1 h [5]: 0.9 µM

c1ccc(-c2nnn(-c3ccccc3Oc3cccnc3)n2)nc1
IC50 [1]: 1.58 µM

Fc1cc(Oc2cccnc2)cc(-n2nnc(-c3ccccn3)n2)c1
clearance [8]: 14 mL/min/kg
IC50 [1]: 0.0067 µM
Ki [2]: 0.012 µM
Cmax [9]: 1.4 µM
Cmax [10]: 11 µM
Cmax [11]: 0.3 µM
clearance [12]: 21 mL/min/kg
clearance [13]: 7.7 mL/min/kg
Vd [14]: 1.5 L/kg
Vd [15]: 22 L/kg
Vd [16]: 0.7 L/kg
bioavailability [17]: 54%
bioavailability [18]: 100%
concentration at 1 h [4]: 6.7 µM
concentration at 1 h [5]: 7.4 µM
bioavailability [19]: 27%
half-life [20]: 2.3 h
half-life [21]: 2.7 h
half-life [22]: 2.5 h

Fc1cc(Sc2cccnc2)cc(-n2nnc(-c3ccccn3)n2)c1
IC50 [1]: 0.013 µM
Ki [2]: 0.016 µM
Occupancy [3]: 83%
concentration at 1 h [4]: 1.5 µM
concentration at 1 h [5]: 3.4 µM

Fc1cc(-n2nnc(-c3ccccn3)n2)cc(-n2ccc3cccnc32)c1
IC50 [1]: 0.016 µM
Ki [2]: 0.025 µM

c1ccc(Oc2cccc(-n3nnc(-c4ccccn4)n3)c2)nc1
IC50 [1]: 2.86 µM
Ki [2]: 0.633 µM

c1ccc(Oc2cccc(-n3nnc(-c4ccccn4)n3)c2)cc1
IC50 [1]: 1.46 µM
Ki [2]: 0.617 µM

c1ccc(-c2nnn(-c3cccc(Oc4cccnc4)c3)n2)nc1
IC50 [1]: 0.03 µM
Ki [2]: 0.059 µM
Occupancy [3]: 60%

Fc1cc(Nc2cccnc2)cc(-n2nnc(-c3ccccn3)n2)c1
IC50 [1]: 0.124 µM
Ki [2]: 0.029 µM
